In ChEMBL document CHEMBL4431339, “1,2,3-Triazoles as Amide Bioisosteres: Discovery of a New Class of Potent HIV-1 Vif Antagonists” (J Med Chem, 2016):
Calls of active or inactive are those of the source. Unless noted, the calls are words filed in the database; no cut-off is given here.

Legend:
[1] = molecular target: Virion infectivity factor (Human immunodeficiency virus type 1 group M subtype B (isolate NY5)(HIV-1)) (UniProt P12504); assay: Antagonist activity against HIV-1 Vif in human MT4 cells assessed as inhibition of viral infection at 50 and 100 uM measured after 16 hrs by cell-based assay; conditions: Human immunodeficiency virus 1
[2] = molecular target: Virion infectivity factor (Human immunodeficiency virus type 1 group M subtype B (isolate NY5)(HIV-1)) (UniProt P12504); assay: (§1) Antagonist activity against HIV-1 Vif in human MT4 cells assessed as inhibition of viral infection at 50 uM measured after 16 hrs by cell-based assay; conditions: Human immunodeficiency virus 1
Procedure, shortened: (§2)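 Antiviral activity was measured against wild-type HIV-1 in permissive MT-4 cells as a Vif-specificity counter-screen. RN-18 was the positive control, and cells cultured without inhibitor were the negative control. "No activity" means no inhibition at 50 µM.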

[3] = molecular target: Virion infectivity factor (Human immunodeficiency virus type 1 group M subtype B (isolate NY5)(HIV-1)) (UniProt P12504); assay: Antagonist activity against HIV-1 GFP-tagged Vif in human HEK293FT cells co-expressing HA-tagged A3G assessed as upregulation of A3G levels at 50 uM measured after 16 hrs by immunoblotting method; assay type: cell-based; conditions: Human immunodeficiency virus 1
Procedure, shortened: (§3)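 HEK293FT cells co-expressing HA-tagged A3G and either GFP-tagged Vif or Vif were incubated with or without compound (50 µM) for 16 h. Cell extracts were immunoblotted with anti-HA (A3G), anti-GFP (Vif) and anti-GAPDH antibodies. Untreated cells served as the comparison, and choline chloride was included as a negative control in the triazole series.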

[4] = molecular target: Virion infectivity factor (Human immunodeficiency virus type 1 group M subtype B (isolate NY5)(HIV-1)) (UniProt P12504); assay: Antagonist activity against HIV-1 GFP-tagged Vif in human HEK293FT cells co-expressing HA-tagged A3G assessed as downregulation of Vif expression expression at 50 uM measured after 16 hrs by immunoblotting method; assay type: cell-based; conditions: Human immunodeficiency virus 1; procedure, shortened: as §3
HeLa = assay: Cytotoxicity against human HeLa cells at 50 uM measured after 16 hrs by MTS assay relative to DMSO control; assay type: cell-based
[5] = molecular target: Virion infectivity factor (Human immunodeficiency virus type 1 group M subtype B (isolate NY5)(HIV-1)) (UniProt P12504); assay: Antagonist activity against HIV-1 Vif in human H9 cells expressing A3G assessed as inhibition of viral replication by reverse transcriptase assay relative to vehicle-treated control; assay type: cell-based; conditions: Human immunodeficiency virus 1
Procedure, shortened: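 Antiviral activity was measured against wild-type HIV-1 in non-permissive (A3G-expressing) H9 cells and reported as IC50. RN-18 was the positive control, and cells cultured without inhibitor were the negative control. Selected compounds were tested across doses, and MTS cell viability was checked in parallel at 50 µM.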

[6] = molecular target: Virion infectivity factor (Human immunodeficiency virus type 1 group M subtype B (isolate NY5)(HIV-1), UniProt P12504); assay: as §1; parameters: species or system Human immunodeficiency virus 1; procedure, shortened: as §2
Sequence of Virion infectivity factor (P12504 whole entry): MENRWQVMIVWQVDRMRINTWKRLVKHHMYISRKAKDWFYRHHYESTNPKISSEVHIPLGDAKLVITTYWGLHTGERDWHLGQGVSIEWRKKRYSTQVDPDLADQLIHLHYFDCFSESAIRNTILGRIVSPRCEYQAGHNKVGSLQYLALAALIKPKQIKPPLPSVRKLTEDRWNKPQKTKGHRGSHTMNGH

Sequence of Virion infectivity factor (Human immunodeficiency virus type 1 group M subtype B (isolate NY5)(HIV-1)) (P12504 whole entry): as above

| Structure (SMILES) | Activity [1] | Activity [2] | Activity [3] | Activity [4] | Activity (HeLa) | inhibition [5] | IC50 [6] |
| --- | --- | --- | --- | --- | --- | --- | --- |
| COc1ccccc1NC(=O)c1ccccc1Sc1ccc([N+](=O)[O-])cc1 | inactive | inactive | Active | Active | Non-Toxic | Dose-dependent effect | – |
| COc1ccccc1-n1cc(-c2ccccc2Sc2ccc([N+](=O)[O-])cc2)nn1 | – | – | Active | Active | – | – | Not Active |
| COc1ccc(OC)c(-n2cc(-c3ccccc3S(=O)(=O)c3ccc(N)cc3)nn2)c1 | – | inactive | Active | Active | Non-Toxic | Dose-dependent effect | – |
| COc1ccccc1-c1noc(-c2ccccc2Sc2ccc([N+](=O)[O-])cc2)n1 | – | – | Active | Active | – | – | Not Active |
